Measured values as given in paper PMC6626068 (Journal of Advanced Research, 2019).
Where two headings read alike, the source gives them in different places.

Legend:
Assay type in all cases: cell-based
[1] = test system: MDA-MB-231; experiment: MTT cytotoxicity assay, MDA-MB-231 cells; settings: read-out: IC50 (μM) MDA-MB-231
Summary of the method: (§1)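 Cells were grown in DMEM with 10% FBS and 1% penicillin/streptomycin at 37 °C under 5% CO₂, then seeded at 1 × 10⁴ cells/well. After 24 h they received the test compound at 0, 2.5, 5, 10, 20 and 40 μM for 72 h, with doxorubicin as positive control. MTT (5 mg/mL stock) was added for 4 h, formazan dissolved in DMSO for 10 min, A570 read, and IC50 calculated.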

[2] = test system: HCT-116; experiment: MTT cytotoxicity assay, HCT-116 cells; settings: read-out: IC50 (μM) HCT-116
Summary of the method: as §1

[3] = test system: HeLa; experiment: MTT cytotoxicity assay, HeLa cells; settings: 72 h; for IC50: read-out: IC50 (μM) HeLa
Summary of the method: as §1

[4] = test system: MCF-7; experiment: MTT cytotoxicity assay, MCF-7 cells; settings: for IC50: read-out: IC50 (μM) MCF-7
Summary of the method: as §1

[5] = test system: HepG2; experiment: MTT cytotoxicity assay, HepG2 cells; settings: read-out: IC50 (μM) HepG2
Summary of the method: as §1

[6] = test system: HUVEC; experiment: MTT cytotoxicity assay, normal cell line HUVEC; settings: 72 h, read-out: IC50 (μM) HUVEC
[7] = test system: GFP-LC3-HeLa cells; experiment: Autophagy detection using GFP-LC3 expression in HeLa cells; settings: 25 μM, 24 h, observation control
Summary of the method: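 HeLa cells stably expressing GFP-LC3, grown in 24-well plates, were exposed to the test compound for 24 h, either at 10 μM for screening or at 2.5, 5, 10 and 20 μM. Chloroquine phosphate at 25 μM served as the observation control. GFP-LC3 puncta were imaged by fluorescence microscopy, and dots per cell were counted.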

[8] = test system: MCF-7 cells; experiment: Annexin V/PI double staining flow cytometry, MCF-7; settings: MCF-7, 1 μM, 48 h (positive control)
[9] = test system: HeLa cells; experiment: Annexin V/PI double staining flow cytometry, HeLa; settings: 1 μM, 48 h (positive control)

Compound	IC50 ([1]; Homo sapiens, MDA-MB-231, 72 h) [µM]	IC50 ([2]; Homo sapiens, HCT-116, 72 h) [µM]	IC50 ([3]; Homo sapiens) [µM]	IC50 ([4]; Homo sapiens, MCF7, 72 h) [µM]	IC50 ([5]; Homo sapiens, HepG2, 72 h) [µM]	IC50 ([6]; Homo sapiens, HUVEC) [µM]	further results
COc1cc(-c2coc3c(CC=C(C)C)c(OC)c(OC)c(O)c3c2=O)c(OC)cc1O [Compound 5, 8-(γ, γ-dimethylallyl)-5,4′-dihydroxy-6,7,2′,5′-tetramethoxyisoflavone]	27.6 ± 4.54	25.9 ± 0.85	35.7 ± 3.91	35.1 ± 1.44	31.6 ± 2.06	> 50	–
CCN(CC)CCCC(C)Nc1ccnc2cc(Cl)ccc12 (centres unmarked) [chloroquine phosphate]	–	–	–	–	–	–	GFP-LC3 dots (autophagosomes) [7]: obvious increase in the GFP-LC3 dots
3,9-dihydroxypterocarp-6a-en [Compound 17]	–	–	–	–	–	–	IC50 ([1]; MTT, 72 h, means ± SEM (n = 3)): 36.8 ± 5.61 µM; IC50 ([2]; MTT, 72 h, means ± SEM (n = 3)): 39.7 ± 2.06 µM; IC50 ([3]; MTT, means ± SEM (n = 3)): 36.1 ± 7.34 µM; IC50 ([4]; MTT, 72 h, means ± SEM (n = 3)): 30.3 ± 1.32 µM; IC50 ([5]; MTT, 72 h, means ± SEM (n = 3)): 34.2 ± 1.87 µM; IC50 ([6]; normal cell line, MTT, compounds at 50 μM, means ± SEM (n = 3)): > 50 µM
COc1cccc2c1C(=O)c1c(O)c3c(c(O)c1C2=O)C[C@@](O)(C(=O)CO)C[C@@H]3O[C@H]1C[C@H](N)[C@H](O)[C@H](C)O1 [Doxorubicin, reference compound]	0.03 ± 0.002	0.03 ± 0.003	0.03 ± 0.001	0.02 ± 0.003	0.02 ± 0.002	0.04 ± 0.005	–
COc1cc2c(c(OC)c1OC)-c1ccc(OC)c(=O)cc1[C@@H](NC(C)=O)CC2 [Colchicine, colchicine]	–	–	–	–	–	–	apoptosis rate (early + late apoptotic cells) [8]: 38.01%; apoptosis rate (early + late apoptotic cells) [9]: 45.62%
COc1cc(OC)c(-c2coc3c(CC=C(C)C)c(OC)c(OC)cc3c2=O)cc1OC [Compound 4, 8-(γ, γ-dimethylallyl)-6,7,2′,4′,5′-pentamethoxyisoflavone]	15.8 ± 2.15	8.61 ± 0.72	7.86 ± 1.21	18.5 ± 0.51	8.74 ± 0.83	> 50	growth inhibition of HeLa cells (primary screening) ([3]; 50 μM, MTT): most active; growth inhibition of MCF-7 cells (primary screening) ([4]; 50 μM, 72 h, MTT): most active
